From ChEMBL document CHEMBL5247675, “Antimicrobial Peptides Incorporating Halogenated Marine-Derived Amino Acid Substituents” (ACS Med Chem Lett, 2023)
Non-standard residues stand in square brackets, D forms with d. Residues, ends and D or L forms follow the SMILES beside them. *: point of attachment. Bip = N[C@@H](Cc1ccc(-c2ccccc2)cc1)C(=O)O; Lys(Me3) = C[N+](C)(C)CCCC[C@H](N)C(=O)O; NHPhenethyl = c1ccc(CCN*)cc1

Legend:
[1] = tested on: Escherichia coli; test: Antimicrobial activity against Escherichia coli ATCC 25922 assessed as reduction in microbial growth incubated for 18 hrs by CLSI protocol based two fold serial dilution method; type: functional
[2] = tested on: Staphylococcus aureus; test: Antimicrobial activity against Staphylococcus aureus ATCC 29213 assessed as reduction in microbial growth incubated for 18 hrs by CLSI protocol based two fold serial dilution method; type: functional
[3] = tested on: Candida albicans; test: Antimicrobial activity against Candida albicans SC5314 assessed as reduction in microbial growth incubated for 48 hrs by CLSI protocol based broth microdilution method; type: functional
[4] = tested on: Cyberlindnera jadinii; test: Antimicrobial activity against clinical isolate Candida utilis SVB-Y1 assessed as reduction in microbial growth incubated for 48 hrs by CLSI protocol based broth microdilution method; type: functional; settings: Williopsis jadinii
In short: (§1)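 Clinical isolates of the fungi were subcultured from Auckland City Hospital. MICs were determined following Clinical and Laboratory Standards Institute recommended protocols.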

[5] = tested on: Aspergillus fumigatus; test: Antimicrobial activity against clinical isolate Aspergillus fumigatus SVB-F136 assessed as reduction in microbial growth incubated for 48 hrs by CLSI protocol based broth microdilution method; type: functional; in short: as §1
[6] = Hemolytic activity in human RBC assessed as hemolysis rate at 100 uM incubated for 45 mins by spectrophotometric assay relative to control; type: toxicity, cell-based, Erythrocyte; settings: human red blood cells, read-out: Activity
In short: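 Isolated, washed human erythrocytes were exposed to each compound at a single concentration of 100 μM. Percent hemolysis was recorded as a relative measure between compounds.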

[7] = Cytotoxicity against human HeLa cells assessed as reduction in cell viability incubated for 24 hrs by PrestoBlue assay; type: toxicity, cell-based
In short: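 HeLa (human epithelial) cells were exposed to serial peptide dilutions from 1.4 to 87.5 μM for 24 h at 37 °C. Viability was read by PrestoBlue, and IC50 was taken from dose–response curves. There were two independent experiments, each in triplicate, reported as mean ± SD.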

[8] = Hemolytic activity in human RBC assessed as hemolysis rate incubated for 45 mins by spectrophotometric assay; type: toxicity, cell-based, Erythrocyte; settings: human red blood cells

COc1c(Br)cc(CCNC(=O)[C@H](CCCNC(=N)N)NC(=O)[C@H](Cc2c[nH]c3ccccc23)NC(=O)[C@@H](N)CCCNC(=N)N)cc1Br
MIC [1]: > 64 µM
MIC [2]: 64 µM
MIC [3]: 8 µM
MIC [4]: 8 µM
MIC [5]: 64 µM
hemolysis at 0.75 h, 100 µM [6]: 0.35%

COc1c(Br)cc(C[C@H](NC(=O)[C@@H](N)CCCNC(=N)N)C(=O)N[C@@H](CCCNC(=N)N)C(=O)NCCc2c[nH]c3cc(Br)ccc23)cc1Br
MIC [1]: > 64 µM
MIC [2]: > 64 µM
MIC [3]: > 64 µM
MIC [4]: > 64 µM
MIC [5]: > 64 µM

C[N+](C)(C)CCCCC[C@H](N)C(=O)N[C@@H](Cc1ccc(-c2ccccc2)cc1)C(=O)N[C@@H](CCCNC(=N)N)C(=O)NCCc1ccccc1
MIC [1]: > 64 µM
MIC [2]: > 64 µM
MIC [3]: > 64 µM
MIC [4]: > 64 µM
MIC [5]: > 64 µM

CC1(C)S[C@@H]2[C@H](NC(=O)[C@H](N)c3ccc(O)cc3)C(=O)N2[C@H]1C(=O)O [AMOXICILLIN]
MIC [1]: 16 µM
MIC [2]: 4 µM

C[C@@H]1[C@H](O)[C@@H](C)/C=C/C=C/C=C/C=C/C=C/C=C/C=C/[C@H](O[C@@H]2O[C@H](C)[C@@H](O)[C@H](N)[C@@H]2O)C[C@@H]2O[C@](O)(C[C@@H](O)C[C@@H](O)[C@H](O)CC[C@@H](O)C[C@@H](O)CC(=O)O[C@H]1C)C[C@H](O)[C@H]2C(=O)O [AMPHOTERICIN B]
MIC [3]: 1 µM
MIC [4]: 2 µM
MIC [5]: 4 µM

N=C(N)NCCC[C@H](NC(=O)[C@H](Cc1ccc(-c2cc(Br)c(O)c(Br)c2)cc1)NC(=O)[C@@H](N)CCCNC(=N)N)C(=O)NCCc1cc(Br)c(O)c(Br)c1
MIC [1]: > 64 µM
MIC [2]: > 64 µM
MIC [3]: > 64 µM
MIC [4]: 64 µM
MIC [5]: ≥ 64 µM

C[N+](C)(C)CCCC[C@H](NC(=O)[C@H](Cc1ccc(-c2ccccc2)cc1)NC(=O)[C@@H](N)CCCC[N+](C)(C)C)C(=O)NCCc1ccccc1 (H-[Lys(Me3)]-[Bip]-[Lys(Me3)]-NHPhenethyl)
MIC [1]: > 64 µM
MIC [2]: > 64 µM
MIC [3]: > 64 µM
MIC [4]: 64 µM
MIC [5]: > 64 µM

N=C(N)NCCC[C@H](NC(=O)[C@@H](Cc1c[nH]c2cc(Br)ccc12)NC(=O)[C@@H](N)CCCNC(=N)N)C(=O)NCCc1ccccc1
MIC [1]: > 64 µM
MIC [2]: > 64 µM
MIC [3]: > 64 µM
MIC [4]: 16 µM
MIC [5]: > 64 µM
hemolysis at 0.75 h, 100 µM [6]: 0.27%

N=C(N)NCCC[C@H](NC(=O)[C@H](Cc1c[nH]c2cc(Br)ccc12)NC(=O)[C@@H](N)CCCNC(=N)N)C(=O)NCCc1ccccc1
MIC [1]: > 64 µM
MIC [2]: > 64 µM
MIC [3]: 16 µM
MIC [4]: 8 µM
MIC [5]: > 64 µM
hemolysis at 0.75 h, 100 µM [6]: 0.29%
IC50 at 24 h [7]: > 87.5 µM

COc1ccc(-c2ccc(C[C@H](NC(=O)[C@@H](N)CCCNC(=N)N)C(=O)N[C@@H](CCCNC(=N)N)C(=O)NCCc3ccccc3)cc2)cc1
MIC [1]: > 64 µM
MIC [2]: 32 µM
MIC [3]: 2 µM
MIC [4]: 2 µM
MIC [5]: > 64 µM
hemolysis at 0.75 h, 100 µM [6]: 0.4%
IC50 at 24 h [7]: > 87.5 µM

COc1c(Br)cc(-c2ccc(C[C@H](NC(=O)[C@@H](N)CCCNC(=N)N)C(=O)N[C@@H](CCCNC(=N)N)C(=O)NCCc3ccccc3)cc2)cc1Br
MIC [1]: 16 µM
MIC [2]: 8 µM
MIC [3]: 4 µM
MIC [4]: 4 µM
MIC [5]: 16 µM
hemolysis at 0.75 h, 100 µM [6]: 1.38%
IC50 at 24 h [7]: > 87.5 µM

COc1c(Br)cc(CCNC(=O)[C@H](CCCNC(=N)N)NC(=O)[C@H](Cc2ccc(-c3cc(Br)c(OC)c(Br)c3)cc2)NC(=O)[C@@H](N)CCCNC(=N)N)cc1Br
MIC [1]: 8 µM
MIC [2]: 4 µM
MIC [3]: 4 µM
MIC [4]: 4 µM
MIC [5]: 16 µM
hemolysis at 0.75 h, 100 µM [6]: 1.62%
IC50 at 24 h [7]: > 87.5 µM

C[N+](C)(C)CCCC[C@H](NC(=O)[C@H](Cc1ccc(-c2ccccc2)cc1)NC(=O)[C@@H](N)CCCNC(=N)N)C(=O)NCCc1ccccc1 (H-Arg-[Bip]-[Lys(Me3)]-NHPhenethyl)
MIC [1]: > 64 µM
MIC [2]: > 64 µM
MIC [3]: > 64 µM
MIC [4]: > 64 µM
MIC [5]: > 64 µM

N=C(N)NCCC[C@H](NC(=O)[C@H](Cc1ccccc1)NC(=O)[C@@H](N)CCCNC(=N)N)C(=O)NCCc1ccccc1 (H-Arg-Phe-Arg-NHPhenethyl)
MIC [1]: > 64 µM
MIC [2]: > 64 µM
MIC [3]: > 64 µM
MIC [4]: > 64 µM
MIC [5]: > 64 µM
hemolysis at 0.75 h, 100 µM [6]: 0.33%

COc1c(Br)cc(CCNC(=O)[C@H](CCCCN)NC(=O)[C@H](Cc2cc(Br)c(OC)c(Br)c2)NC(=O)[C@@H](N)CCCCN)cc1Br
MIC [1]: > 64 µM
MIC [2]: 64 µM
MIC [3]: > 64 µM
MIC [4]: 32 µM
MIC [5]: > 64 µM

COc1c(Br)cc(CCNC(=O)[C@H](CCCNC(=N)N)NC(=O)[C@H](Cc2c[nH]c3cc(Br)ccc23)NC(=O)[C@@H](N)CCCNC(=N)N)cc1Br
MIC [1]: 16 µM
MIC [2]: 8 µM
MIC [3]: 2 µM
MIC [4]: 2 µM
MIC [5]: 16 µM
hemolysis at 0.75 h, 100 µM [6]: 1.19%
IC50 at 24 h [7]: > 87.5 µM

COc1c(Br)cc(C[C@H](NC(=O)[C@@H](N)CCCNC(=N)N)C(=O)N[C@@H](CCCNC(=N)N)C(=O)NCCc2ccccc2)cc1Br
MIC [1]: > 64 µM
MIC [2]: > 64 µM
MIC [3]: 16 µM
MIC [4]: 8 µM
MIC [5]: 64 µM
hemolysis at 0.75 h, 100 µM [6]: 0.34%

POLYMYXIN B
MIC [1]: 0.0625 µM
MIC [2]: > 64 µM

C[N+](C)(C)CCCC[C@H](N)C(=O)N[C@@H](Cc1ccc(-c2ccccc2)cc1)C(=O)N[C@@H](CCCNC(=N)N)C(=O)NCCc1ccccc1 (H-[Lys(Me3)]-[Bip]-Arg-NHPhenethyl)
MIC [1]: > 64 µM
MIC [2]: > 64 µM
MIC [3]: > 64 µM
MIC [4]: > 64 µM
MIC [5]: > 64 µM

CC(C)(C)c1cc(C(C)(C)C)c2[nH]c(C(C)(C)C)c(C[C@H](NC(=O)[C@@H](N)CCCNC(=N)N)C(=O)N[C@@H](CCCNC(=N)N)C(=O)NCCc3ccccc3)c2c1 [LTX-109]
MIC [1]: 2 µM
MIC [2]: 2 µM
MIC [3]: 4 µM
MIC [4]: 2 µM
MIC [5]: 8 µM
hemolysis at 0.75 h, 100 µM [6]: 4.23%
EC50 at 45 min [8]: 222 µM
IC50 at 24 h [7]: 46.6 µM

COc1c(Br)cc(C[C@H](NC(=O)CCCCC[N+](C)(C)C)C(=O)N[C@@H](CCCNC(=N)N)C(=O)NCCc2ccccc2)cc1Br
MIC [1]: > 64 µM
MIC [2]: > 64 µM
MIC [3]: > 64 µM
MIC [4]: > 64 µM
MIC [5]: > 64 µM

COc1ccc(CCNC(=O)[C@H](CCCNC(=N)N)NC(=O)[C@H](Cc2ccc(-c3ccc(OC)c(Br)c3)cc2)NC(=O)[C@@H](N)CCCNC(=N)N)cc1Br
MIC [1]: > 64 µM
MIC [2]: > 64 µM
MIC [3]: 32 µM
MIC [4]: 4 µM
MIC [5]: > 64 µM
hemolysis at 0.75 h, 100 µM [6]: 0.29%
